Measured values: ChEMBL document CHEMBL5149988, “Structure-Based Design of Selective Salt-Inducible Kinase Inhibitors” (J Med Chem, 2021)

Assay: Metabolic stability in Sprague-Dawley rat liver microsomes assessed as parent compound remaining incubated for 1 hrs by HPLC analysis
Assay type: ADME, Microsome
Conditions: read-out: Stability
Procedure, shortened: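 Rat (Sprague-Dawley) activated liver microsome mix; compound incubated at 37 °C and sampled at 0, 15, 30 and 60 min. Unmetabolized parent quantified by HPLC.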

remaining at 1 h: > 90%
SMILES: CNc1ncc2cc(-c3ccc(-c4ncccc4F)cc3Cl)c(=O)n(C[C@H]3OC[C@H](N)CO3)c2n1
